Series [1] addresses T1, Short transient receptor potential channel 3 (Homo sapiens) (UniProt Q13507).
T1 sequence (whole entry): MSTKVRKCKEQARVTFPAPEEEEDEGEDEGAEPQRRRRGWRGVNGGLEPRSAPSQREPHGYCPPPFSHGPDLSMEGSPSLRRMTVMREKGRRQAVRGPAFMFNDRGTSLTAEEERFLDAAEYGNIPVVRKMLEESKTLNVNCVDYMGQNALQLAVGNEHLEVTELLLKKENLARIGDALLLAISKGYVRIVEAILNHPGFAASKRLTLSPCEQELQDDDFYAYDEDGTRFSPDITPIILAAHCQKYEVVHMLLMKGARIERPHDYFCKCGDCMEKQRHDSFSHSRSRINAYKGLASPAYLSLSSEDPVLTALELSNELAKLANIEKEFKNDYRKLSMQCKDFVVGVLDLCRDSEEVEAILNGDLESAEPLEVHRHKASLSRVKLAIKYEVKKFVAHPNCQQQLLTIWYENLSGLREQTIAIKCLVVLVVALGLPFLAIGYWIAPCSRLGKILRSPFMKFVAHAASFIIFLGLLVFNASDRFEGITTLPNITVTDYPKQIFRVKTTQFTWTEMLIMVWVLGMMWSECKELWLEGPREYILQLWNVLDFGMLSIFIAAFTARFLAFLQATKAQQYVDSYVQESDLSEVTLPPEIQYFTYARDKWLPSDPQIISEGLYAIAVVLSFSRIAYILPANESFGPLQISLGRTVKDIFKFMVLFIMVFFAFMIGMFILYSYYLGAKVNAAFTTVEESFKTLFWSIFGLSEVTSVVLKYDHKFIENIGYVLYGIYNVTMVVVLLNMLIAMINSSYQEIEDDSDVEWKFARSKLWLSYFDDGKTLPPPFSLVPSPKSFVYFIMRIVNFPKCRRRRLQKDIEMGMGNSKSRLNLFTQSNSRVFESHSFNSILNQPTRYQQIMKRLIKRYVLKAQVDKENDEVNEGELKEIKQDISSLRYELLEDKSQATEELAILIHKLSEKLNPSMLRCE
The series is described as follows: Inhibition of human TRPC3 expressed in HEK293 cells assessed as inhibition of GSK170-induced current at 10 uM in absence of extracellular calcium by whole cell patch-clamp method relative to control. It counts as cell-based. The method in brief:
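Human TRPC3 transiently expressed in HEK293 cells; whole-cell patch clamp with Ca2+-free solutions. Channel activated by GSK1702934A, then test compound at 10 μM perfused with the agonist. Inhibition expressed as percentage of the agonist-evoked current; mean ± SD, n cells per compound.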
Background: In patch-clamp work, channel activity is measured electrically.

For series [2], the target named is T2, Short transient receptor potential channel 3 (Homo sapiens, UniProt Q13507).
T2 sequence (Q13507 whole entry): T1 sequence (whole entry)
The series is described as follows: Inhibition of human TRPC3 expressed in HEK293 cells assessed as inhibition of GSK170-induced current in presence of 2 mM extracellular calcium by whole cell patch-clamp method. It is filed as cell-based. The essentials: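 hTRPC3 in HEK293 cells, whole-cell patch clamp with 2 mM extracellular Ca2+. Currents elicited by 1 μM GSK1702934A and challenged with a range of inhibitor concentrations by perfusion. Each concentration tested on separate cells and normalized to the cell's maximum amplitude. Dose–response curve built from the data; mean ± SD.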

The target of series [3] is Transient receptor potential cation channel subfamily V member 4 (Rattus norvegicus) (UniProt Q9ERZ8). The series is described as follows: Inhibition of rat TRPV4 expressed in HEK293 cells assessed as inhibition of GSK101-induced current at 10 uM by whole cell patch-clamp method. It is filed as cell-based. The essentials:
(§1)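 TRP channels overexpressed in HEK293 cells (hTRPA1, rTRPV1, rTRPV4, mouse TRPC6, hTRPC7, hTRPM8). Whole-cell patch clamp with Ca2+-free solutions to avoid desensitization. Channels fully activated with high concentrations of their agonists (AITC for TRPA1, capsaicin for TRPV1, GSK1016790A for TRPV4), then 10 μM test compound perfused with agonist. Result expressed as percentage of peak current blocked; mean ± SD.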

The target in series [4] is T3, Short transient receptor potential channel 7 (Homo sapiens) (UniProt Q9HCX4).
T3 sequence (whole entry): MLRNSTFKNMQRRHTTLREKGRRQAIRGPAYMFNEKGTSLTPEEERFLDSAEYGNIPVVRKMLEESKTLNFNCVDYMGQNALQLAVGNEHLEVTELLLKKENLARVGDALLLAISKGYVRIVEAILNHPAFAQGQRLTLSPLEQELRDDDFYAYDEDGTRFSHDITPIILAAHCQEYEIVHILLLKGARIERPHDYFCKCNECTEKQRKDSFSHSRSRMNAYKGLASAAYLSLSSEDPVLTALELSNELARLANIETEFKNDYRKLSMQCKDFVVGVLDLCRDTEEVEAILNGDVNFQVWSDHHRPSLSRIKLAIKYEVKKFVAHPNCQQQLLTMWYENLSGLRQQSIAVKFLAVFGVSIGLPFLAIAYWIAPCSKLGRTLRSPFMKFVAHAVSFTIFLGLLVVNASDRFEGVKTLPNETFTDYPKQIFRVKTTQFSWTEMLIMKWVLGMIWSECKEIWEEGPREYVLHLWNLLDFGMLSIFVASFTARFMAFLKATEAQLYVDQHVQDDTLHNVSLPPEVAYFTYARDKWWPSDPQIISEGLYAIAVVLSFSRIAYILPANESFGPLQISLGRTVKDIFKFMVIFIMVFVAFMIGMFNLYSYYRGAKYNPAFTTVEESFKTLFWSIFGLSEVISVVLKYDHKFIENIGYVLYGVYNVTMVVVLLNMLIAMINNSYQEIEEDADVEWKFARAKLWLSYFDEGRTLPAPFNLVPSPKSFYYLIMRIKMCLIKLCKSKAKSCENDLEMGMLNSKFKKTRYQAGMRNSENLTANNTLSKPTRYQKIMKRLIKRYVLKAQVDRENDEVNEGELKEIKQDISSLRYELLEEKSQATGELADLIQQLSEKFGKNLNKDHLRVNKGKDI
The series is described as follows: Inhibition of human TRPC7 expressed in HEK293 cells assessed as inhibition of GSK170-induced current at 10 uM by whole cell patch-clamp method. It is filed as cell-based. The essentials: as §1

For another series, the target named is ORAI1/STIM1 (Homo sapiens, UniProt Q96D31+Q13586). The series is described as follows: Inhibition of STIM/Orai1 (unknown origin) expressed in HEK293 cells assessed as reduction in thapsigargin-induced Ca2+ influx at 10 uM in presence of Ca2+ by whole cell patch clamp method. It is filed as cell-based. Conditions: hek293, 10 µM.
Series [5] is described as follows: Binding affinity to human His8-MBP-TRPC3b I395V mutant expressed in baculovirus infected Sf9 cells incubated for 1 hr by LC-MS analysis. The method in brief: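 Purified hTRPC3 protein incubated with compound for 1 h. Free compound removed by repeated size-exclusion chromatography. Methanol added to denature the protein and extract bound compound, which is detected by LC-MS against a prepared control. MS data collected from 2.5 min onward to keep buffer salts out.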

Another series has as its system Hippocampal neurone. The series is described as follows: Neuroprotective activity in Sprague-Dawley rat primary hippocampal neurons assessed as reduction in Abeta-induced dendrites damage at 0.25 to 1 uM incubated for 16 hrs by MAP2 staining based assay. It is filed as functional, tissue-based. Conditions: dose 0.25-1 µM. The essentials: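 Primary hippocampal neurons from E17 rat embryos, used at 14 DIV. Treated for 16 h with naturally secreted Aβ-containing 7PA2 conditioned medium (CHO medium as control), alone or with test compound at several concentrations. Neurons then immunostained for MAP2 with DAPI, and dendritic length quantified.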

Calls of active or inactive are those of the source. The rule behind the calls is not given here.

The term inhibition denotes the drop in the measured response relative to a control, in per cent. The term IC50 denotes the point on the concentration scale where inhibition reaches its midpoint.

Chain of Transient receptor potential cation channel subfamily V member 4 (Rattus norvegicus) (Q9ERZ8 whole entry, the tested form may be a part): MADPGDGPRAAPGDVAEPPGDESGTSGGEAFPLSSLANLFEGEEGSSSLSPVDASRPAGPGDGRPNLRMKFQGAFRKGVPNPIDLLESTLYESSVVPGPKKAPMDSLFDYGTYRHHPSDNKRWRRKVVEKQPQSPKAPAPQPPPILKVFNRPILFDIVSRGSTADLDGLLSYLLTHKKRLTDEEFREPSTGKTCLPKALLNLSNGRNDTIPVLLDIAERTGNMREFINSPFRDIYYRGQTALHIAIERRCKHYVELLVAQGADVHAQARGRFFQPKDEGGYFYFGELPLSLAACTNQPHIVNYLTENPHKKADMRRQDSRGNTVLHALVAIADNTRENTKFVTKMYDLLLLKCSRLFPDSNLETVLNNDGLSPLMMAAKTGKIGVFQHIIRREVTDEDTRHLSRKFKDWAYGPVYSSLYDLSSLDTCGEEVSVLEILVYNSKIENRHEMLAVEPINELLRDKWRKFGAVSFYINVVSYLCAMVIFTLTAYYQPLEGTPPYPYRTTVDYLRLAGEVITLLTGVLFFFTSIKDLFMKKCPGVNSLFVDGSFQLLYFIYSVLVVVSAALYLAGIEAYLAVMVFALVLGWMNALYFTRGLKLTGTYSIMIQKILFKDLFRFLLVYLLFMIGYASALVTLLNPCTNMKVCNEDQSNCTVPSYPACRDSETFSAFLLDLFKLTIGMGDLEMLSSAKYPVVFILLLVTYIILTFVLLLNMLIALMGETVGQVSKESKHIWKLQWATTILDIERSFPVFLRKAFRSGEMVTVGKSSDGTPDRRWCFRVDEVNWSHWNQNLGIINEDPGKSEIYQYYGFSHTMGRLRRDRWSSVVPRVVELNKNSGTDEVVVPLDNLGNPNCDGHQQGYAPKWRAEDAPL
Chain of ORAI1/STIM1 (Q96D31 whole entry): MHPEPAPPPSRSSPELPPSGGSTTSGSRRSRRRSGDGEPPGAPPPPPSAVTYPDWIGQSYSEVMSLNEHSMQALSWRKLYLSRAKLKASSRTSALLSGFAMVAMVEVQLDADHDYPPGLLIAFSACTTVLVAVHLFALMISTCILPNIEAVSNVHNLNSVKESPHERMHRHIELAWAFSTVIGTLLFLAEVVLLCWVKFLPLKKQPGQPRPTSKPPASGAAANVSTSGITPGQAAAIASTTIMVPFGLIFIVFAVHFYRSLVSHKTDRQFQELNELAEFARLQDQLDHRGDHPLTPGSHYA
Chain of ORAI1/STIM1 (Q13586 whole entry): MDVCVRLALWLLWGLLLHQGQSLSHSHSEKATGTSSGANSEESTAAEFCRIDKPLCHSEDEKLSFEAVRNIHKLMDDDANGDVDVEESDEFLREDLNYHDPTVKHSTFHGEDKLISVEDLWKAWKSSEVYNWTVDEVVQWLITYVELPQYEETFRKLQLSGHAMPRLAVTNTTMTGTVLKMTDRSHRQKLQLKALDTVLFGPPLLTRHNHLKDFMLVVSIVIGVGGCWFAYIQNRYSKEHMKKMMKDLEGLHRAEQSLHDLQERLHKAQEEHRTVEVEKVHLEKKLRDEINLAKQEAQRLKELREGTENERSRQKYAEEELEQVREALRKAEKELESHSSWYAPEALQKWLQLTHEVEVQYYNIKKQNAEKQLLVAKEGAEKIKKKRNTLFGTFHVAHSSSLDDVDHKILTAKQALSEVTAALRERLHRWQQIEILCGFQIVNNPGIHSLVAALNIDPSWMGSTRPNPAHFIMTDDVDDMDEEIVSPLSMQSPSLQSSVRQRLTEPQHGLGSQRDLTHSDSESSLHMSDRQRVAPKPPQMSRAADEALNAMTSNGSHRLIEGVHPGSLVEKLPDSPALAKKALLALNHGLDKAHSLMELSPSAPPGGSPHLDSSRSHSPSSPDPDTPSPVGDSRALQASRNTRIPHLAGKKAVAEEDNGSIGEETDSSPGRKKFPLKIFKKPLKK

With `CCNC(=O)c1cnn(-c2ccc(-n3ccc(Cl)c(Cl)c3=O)cc2)c1C(F)(F)F`, the inhibition in series [1] turned out to be 89%; in series [4], 26%. In addition, in series [2], the concentration for half-maximal inhibition (IC50) is 430 nM. The inhibition entry in series [3] was “inactive”. Moreover, on ORAI1/STIM1, the “inhibition (INH)” value is listed as “Active”. For the same compound, the result (in series [5]; in the series on Hippocampal neurone) was Active.
